Experimental data reported in ChEMBL document CHEMBL1144716, “Synthesis of 1-/2-substituted-[1,2,3]triazolo[4,5-g]phthalazine-4,9-diones and evaluation of their cytotoxicity and topoisomerase II inhibition” (Bioorg Med Chem, 2008).

Key:
A549 = test: Cytotoxicity against human A549 cells after 3 days by SRB assay; type: functional, cell-based; conditions: A549, 72 h
SK-OV-3 = test: Cytotoxicity against human SKOV3 cells after 3 days by SRB assay; type: functional, cell-based; conditions: SK-OV-3, 72 h
SK-MEL-2 = test: Cytotoxicity against human SK-MEL-2 cells after 3 days by SRB assay; type: functional, cell-based; conditions: SK-MEL-2, 72 h
XF498 = test: Cytotoxicity against human XF498 cells after 3 days by SRB assay; type: functional, cell-based; conditions: XF498, 72 h
HCT-15 = test: Cytotoxicity against human HCT15 cells after 3 days by SRB assay; type: functional, cell-based; conditions: HCT-15, 72 h
SNU-638 = test: Cytotoxicity against human SNU638 cells after 3 days by SRB assay; type: functional, cell-based; conditions: SNU-638, 72 h
HT-1080 = test: Cytotoxicity against human HT1080 cells after 3 days by SRB assay; type: functional, cell-based; conditions: HT-1080, 72 h
HL-60 = test: Cytotoxicity against human HL60 cells after 3 days by SRB assay; type: functional, cell-based; conditions: HL-60, 72 h
[1] = target: DNA topoisomerase 2-alpha (Homo sapiens, UniProt P11388); test: Inhibition of human recombinant topoisomerase 2 by decatenation assay
DNA topoisomerase 2-alpha, sequence (P11388 whole entry): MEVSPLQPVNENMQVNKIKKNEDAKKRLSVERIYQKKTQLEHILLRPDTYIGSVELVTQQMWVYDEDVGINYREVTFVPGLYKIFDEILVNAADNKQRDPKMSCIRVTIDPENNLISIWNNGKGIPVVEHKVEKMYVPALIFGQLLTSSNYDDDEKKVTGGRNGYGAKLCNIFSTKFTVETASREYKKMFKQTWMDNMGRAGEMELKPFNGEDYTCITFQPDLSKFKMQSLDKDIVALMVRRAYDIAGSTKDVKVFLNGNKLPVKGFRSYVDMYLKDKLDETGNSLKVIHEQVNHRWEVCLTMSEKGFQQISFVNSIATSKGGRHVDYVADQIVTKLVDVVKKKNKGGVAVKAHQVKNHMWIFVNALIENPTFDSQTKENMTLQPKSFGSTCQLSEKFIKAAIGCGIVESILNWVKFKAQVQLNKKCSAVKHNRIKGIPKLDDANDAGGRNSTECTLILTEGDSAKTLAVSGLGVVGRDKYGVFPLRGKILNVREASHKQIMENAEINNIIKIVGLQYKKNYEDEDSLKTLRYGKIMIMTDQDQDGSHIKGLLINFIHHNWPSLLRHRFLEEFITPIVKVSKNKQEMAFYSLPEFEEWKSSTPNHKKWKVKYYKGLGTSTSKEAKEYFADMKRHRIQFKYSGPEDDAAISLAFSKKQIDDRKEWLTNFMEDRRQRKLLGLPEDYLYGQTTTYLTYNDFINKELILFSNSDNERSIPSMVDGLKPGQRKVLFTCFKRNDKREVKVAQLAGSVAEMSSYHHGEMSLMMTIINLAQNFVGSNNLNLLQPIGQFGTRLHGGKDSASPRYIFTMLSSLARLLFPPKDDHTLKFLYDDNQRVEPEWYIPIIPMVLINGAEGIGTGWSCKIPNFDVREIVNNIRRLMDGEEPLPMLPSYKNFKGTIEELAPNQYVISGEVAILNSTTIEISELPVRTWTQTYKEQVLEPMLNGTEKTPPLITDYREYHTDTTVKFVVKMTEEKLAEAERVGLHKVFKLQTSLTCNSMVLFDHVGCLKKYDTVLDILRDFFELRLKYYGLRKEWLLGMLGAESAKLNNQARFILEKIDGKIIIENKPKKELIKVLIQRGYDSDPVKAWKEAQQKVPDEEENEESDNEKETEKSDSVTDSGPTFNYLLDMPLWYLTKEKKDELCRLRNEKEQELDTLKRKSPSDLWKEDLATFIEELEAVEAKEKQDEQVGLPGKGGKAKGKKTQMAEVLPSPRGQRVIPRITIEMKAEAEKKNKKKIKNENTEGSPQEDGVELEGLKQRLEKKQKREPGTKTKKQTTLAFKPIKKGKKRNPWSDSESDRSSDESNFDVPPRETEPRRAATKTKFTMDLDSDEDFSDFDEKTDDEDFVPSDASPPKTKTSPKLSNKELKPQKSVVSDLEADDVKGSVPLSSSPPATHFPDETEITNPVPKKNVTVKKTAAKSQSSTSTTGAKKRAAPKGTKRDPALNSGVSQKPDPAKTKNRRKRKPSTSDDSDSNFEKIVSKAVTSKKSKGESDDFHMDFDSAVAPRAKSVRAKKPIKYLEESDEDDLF
Procedure, shortened: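 One unit of human recombinant topo II (the amount that fully decatenates 200 ng kDNA) with 200 ng kinetoplast DNA in 50 mM Tris-HCl pH 8, 120 mM KCl, 10 mM MgCl2, 0.5 mM ATP, 0.5 mM DTT, 30 µg/mL BSA. Drug stocks in DMSO. 10 min at 37 °C, stopped with sarkosyl loading dye. Decatenation read on 1% agarose gel in TBE.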

O=C1c2cnncc2C(=O)c2[nH]nnc21
IC50 (A549): 9.02 µM
IC50 (SK-OV-3): 7.64 µM
IC50 (SK-MEL-2): > 10 µM
IC50 (XF498): > 10 µM
IC50 (HCT-15): > 10 µM
IC50 (SNU-638): > 5 µM
IC50 (HT-1080): > 5 µM
IC50 (HL-60): > 5 µM
IC50 [1]: 52.8 µM

CCCn1nc2c(n1)C(=O)c1cnncc1C2=O
IC50 (A549): 0.019 µM
IC50 (SK-OV-3): 0.009 µM
IC50 (SK-MEL-2): 0.009 µM
IC50 (XF498): 0.018 µM
IC50 (HCT-15): 0.018 µM
IC50 (SNU-638): 0.043 µM
IC50 (HT-1080): 0.033 µM
IC50 (HL-60): 0.157 µM
IC50 [1]: 44.4 µM

CCCCn1nnc2c1C(=O)c1cnncc1C2=O
IC50 (A549): 0.081 µM
IC50 (SK-OV-3): 0.021 µM
IC50 (SK-MEL-2): 0.023 µM
IC50 (XF498): 0.181 µM
IC50 (HCT-15): 0.177 µM
IC50 (SNU-638): 0.155 µM
IC50 (HT-1080): 0.099 µM
IC50 (HL-60): 0.089 µM
IC50 [1]: 43.2 µM

CC(C)Cn1nnc2c1C(=O)c1cnncc1C2=O
IC50 (A549): 0.11 µM
IC50 (SK-OV-3): 0.19 µM
IC50 (SK-MEL-2): 0.066 µM
IC50 (XF498): 0.14 µM
IC50 (HCT-15): 0.11 µM
IC50 (SNU-638): 0.069 µM
IC50 (HT-1080): 0.077 µM
IC50 (HL-60): 0.075 µM
IC50 [1]: 29.8 µM

CC(C)n1nnc2c1C(=O)c1cnncc1C2=O
IC50 (A549): 0.032 µM
IC50 (SK-OV-3): 0.049 µM
IC50 (SK-MEL-2): 0.016 µM
IC50 (XF498): 0.049 µM
IC50 (HCT-15): 0.033 µM
IC50 (SNU-638): 0.057 µM
IC50 (HT-1080): 0.114 µM
IC50 (HL-60): 0.05 µM
IC50 [1]: 33.3 µM

CC(C)n1nc2c(n1)C(=O)c1cnncc1C2=O
IC50 (A549): 0.009 µM
IC50 (SK-OV-3): 0.031 µM
IC50 (SK-MEL-2): 0.007 µM
IC50 (XF498): 0.014 µM
IC50 (HCT-15): 0.014 µM
IC50 (SNU-638): 0.011 µM
IC50 (HT-1080): 0.055 µM
IC50 (HL-60): 0.018 µM
IC50 [1]: 54.5 µM

CCn1nc2c(n1)C(=O)c1cnncc1C2=O
IC50 (A549): 0.018 µM
IC50 (SK-OV-3): 0.003 µM
IC50 (SK-MEL-2): 0.004 µM
IC50 (XF498): 0.017 µM
IC50 (HCT-15): 0.018 µM
IC50 (SNU-638): 0.046 µM
IC50 (HT-1080): 0.204 µM
IC50 (HL-60): 0.09 µM
IC50 [1]: 61.5 µM

CCCn1nnc2c1C(=O)c1cnncc1C2=O
IC50 (A549): 0.026 µM
IC50 (SK-OV-3): 0.014 µM
IC50 (SK-MEL-2): 0.02 µM
IC50 (XF498): 0.085 µM
IC50 (HCT-15): 0.176 µM
IC50 (SNU-638): 0.212 µM
IC50 (HT-1080): 0.075 µM
IC50 (HL-60): 0.083 µM
IC50 [1]: 49 µM

COc1ccc(Cn2nnc3c2C(=O)c2cnncc2C3=O)cc1
IC50 (A549): 0.054 µM
IC50 (SK-OV-3): 0.012 µM
IC50 (SK-MEL-2): 0.041 µM
IC50 (XF498): 0.118 µM
IC50 (HCT-15): 0.059 µM
IC50 (SNU-638): 0.257 µM
IC50 (HT-1080): 0.33 µM
IC50 (HL-60): 0.13 µM
IC50 [1]: 28.6 µM

Cn1nc2c(n1)C(=O)c1cnncc1C2=O
IC50 (A549): 0.002 µM
IC50 (SK-OV-3): 0.0004 µM
IC50 (SK-MEL-2): 0.002 µM
IC50 (XF498): 0.004 µM
IC50 (HCT-15): 0.02 µM
IC50 (SNU-638): 0.054 µM
IC50 (HT-1080): 0.0078 µM
IC50 (HL-60): 0.124 µM
IC50 [1]: 55.6 µM

CCn1nnc2c1C(=O)c1cnncc1C2=O
IC50 (A549): 0.006 µM
IC50 (SK-OV-3): 0.003 µM
IC50 (SK-MEL-2): 0.008 µM
IC50 (XF498): 0.034 µM
IC50 (HCT-15): 0.039 µM
IC50 (SNU-638): 0.126 µM
IC50 (HT-1080): 0.068 µM
IC50 (HL-60): 0.056 µM
IC50 [1]: 55.6 µM

Cn1nnc2c1C(=O)c1cnncc1C2=O
IC50 (A549): 0.004 µM
IC50 (SK-OV-3): 0.003 µM
IC50 (SK-MEL-2): 0.008 µM
IC50 (XF498): 0.035 µM
IC50 (HCT-15): 0.103 µM
IC50 (SNU-638): 0.241 µM
IC50 (HT-1080): 0.073 µM
IC50 (HL-60): 0.082 µM
IC50 [1]: 39 µM

CC(C)Cn1nc2c(n1)C(=O)c1cnncc1C2=O
IC50 (A549): 0.019 µM
IC50 (SK-OV-3): 0.043 µM
IC50 (SK-MEL-2): 0.015 µM
IC50 (XF498): 0.019 µM
IC50 (HCT-15): 0.029 µM
IC50 (SNU-638): 0.014 µM
IC50 (HT-1080): 0.085 µM
IC50 (HL-60): 0.038 µM
IC50 [1]: 19.4 µM

COc1cccc2c1C(=O)c1c(O)c3c(c(O)c1C2=O)C[C@@](O)(C(=O)CO)C[C@@H]3O[C@H]1C[C@H](N)[C@H](O)[C@H](C)O1 [DOXORUBICIN]
IC50 (SK-OV-3): 0.041 µM
IC50 (SK-MEL-2): 0.019 µM
IC50 (XF498): 0.044 µM
IC50 (HCT-15): 0.251 µM
IC50 (SNU-638): 0.052 µM
IC50 (HT-1080): 0.022 µM
IC50 (HL-60): 0.044 µM

COc1cc([C@@H]2c3cc4c(cc3[C@@H](O[C@@H]3O[C@@H]5CO[C@@H](C)O[C@H]5[C@H](O)[C@H]3O)[C@H]3COC(=O)[C@H]23)OCO4)cc(OC)c1O [ETOPOSIDE]
IC50 (A549): 1.16 µM
IC50 (SK-OV-3): 4.28 µM
IC50 (SK-MEL-2): 5.72 µM
IC50 (XF498): 3.48 µM
IC50 (HCT-15): 2.8 µM
IC50 (SNU-638): 0.23 µM
IC50 (HT-1080): 0.25 µM
IC50 (HL-60): 0.37 µM

CCCCn1nc2c(n1)C(=O)c1cnncc1C2=O
IC50 (A549): 0.018 µM
IC50 (SK-OV-3): 0.017 µM
IC50 (SK-MEL-2): 0.015 µM
IC50 (XF498): 0.019 µM
IC50 (HCT-15): 0.018 µM
IC50 (SNU-638): 0.05 µM
IC50 (HT-1080): 0.03 µM
IC50 (HL-60): 0.151 µM
IC50 [1]: 64.8 µM
